Calls of active or inactive are those of the source. The calls are words filed in the database; no cut-off is given here.
Legend:
Format in all cases: functional, cell-based
[1] = test system: RAW264.7; assay: Antioxidant activity in lipopolysaccharide-stimulated mouse RAW264.7 cells assessed as decrease in ROS level at 0.1 to 10 uM using DCFH-DA by fluorescence assay
In short: (§1)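 RAW 264.7 cells (DMEM, 10% FBS, penicillin-streptomycin) seeded for 24 h, then treated with compounds at […] with or without LPS […]. Loaded with […] DCFH-DA for 20 min at 37 °C in 5% CO2, washed three times with PBS. Fluorescence read at ex488/em525 by laser scanning microscopy and quantified on a microplate reader.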

[2] = test system: RAW264.7; assay: Inhibition of LPS-induced P67phox protein expression in mouse RAW264.7 cells up to 10 uM pretreated for 1 hr before LPS challenge by Western blot analysis
In short: (§2)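 RAW 264.7 cells pretreated 1 h with compound at […], then stimulated with LPS […] for 24 h. Cytoplasmic extracts run on 12% SDS gel and transferred to PVDF. Membranes blocked in 5% nonfat milk/TBS, probed overnight at 4 °C with mouse anti-p67phox and β-actin (1:2000). HRP anti-mouse secondary 1 h at room temperature, ECL detection.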

[3] = test system: RAW264.7; assay: Antioxidant activity in lipopolysaccharide-stimulated mouse RAW264.7 cells assessed as decrease in ROS level using DCFH-DA by fluorescence assay; in short: as §1
[4] = test system: RAW264.7; assay: Inhibition of LPS-induced P67phox protein expression in mouse RAW264.7 cells compound pretreated for 1 hr before LPS challenge by Western blot analysis; in short: as §2
[5] = test system: RAW264.7; assay: Protection against LPS-induced cytotoxicity in mouse RAW264.7 cells assessed as cell viability at 0.1 to 100 uM pretreated for 1 hr before LPS challenge measured after 24 hrs by MTT assay
In short: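 RAW 264.7 cells seeded at 10⁴/well in 96-well plates and grown 24 h at 37 °C, 5% CO2. Pretreated with compounds at […] for 1 h, washed, then exposed to LPS for 24 h. MTT 0.5 mg/ml added for 4 h, formazan dissolved in DMSO, absorbance read at 570 nm.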

Row | Compound | Activity [1] | inhibition [2] | Activity [3] | inhibition [4] | Activity [5]
1 | COc1cc(C(C)=O)cc(/C=[N+](\[O-])C(C)(C)C)c1O | inactive | inactive |  |  | 
2 | COc1cc(C(C)=O)cc(NC(=O)CCCC[C@@H]2CCSS2)c1O |  |  | Dose-dependent effect | Dose-dependent effect | Active
3 | COc1cc(C(C)=O)ccc1O | inactive | inactive |  |  | inactive
4 | COc1cc(C(C)=O)cc(CNc2cc(C(C)=O)cc(OC)c2O)c1O |  |  | Dose-dependent effect | Dose-dependent effect | Active
